ChEMBL document CHEMBL4765448, “Multiple biological active 4-aminopyrazoles containing trifluoromethyl and their 4-nitroso-precursors: Synthesis and evaluation” (Eur J Med Chem, 2020)
Converted amounts (≈) assume the structure as drawn. The source made the active and inactive calls. The calls are words filed in the database; no cut-off is given here.

Columns and labels:
[1] = test system: Pseudomonas aeruginosa; assay: Antibacterial activity against Pseudomonas aeruginosa; format: functional
[2] = test system: Citrobacter braakii; assay: Antibacterial activity against Citrobacter braakii; format: functional
[3] = test system: Proteus vulgaris; assay: Antibacterial activity against Proteus vulgaris; format: functional
[4] = test system: Microsporum canis; assay: Antifungal activity against Microsporum canis; format: functional
[5] = test system: Trichophyton tonsurans; assay: Antifungal activity against Trichophyton tonsurans; format: functional
[6] = test system: Epidermophyton floccosum; assay: Antifungal activity against Epidermophyton floccosum; format: functional
[7] = test system: Trichophyton rubrum; assay: Antifungal activity against Trichophyton rubrum; format: functional
[8] = test system: Rattus norvegicus; assay: Antiinflammatory activity in rat model of carrageenan-induced paw edema assessed as inhibition of hind paw swelling at 25 mg/kg, ip measured after 5 hrs; format: functional, organism-based
[9] = test system: Candida albicans; assay: Antifungal activity against Candida albicans; format: functional
[10] = test system: Streptococcus pyogenes; assay: Antibacterial activity against Streptococcus pyogenes; format: functional
[11] = test system: Klebsiella pneumoniae; assay: Antibacterial activity against Klebsiella pneumoniae; format: functional
[12] = Acute toxicity in mouse at 300 mg/kg, ip administered as single dose; format: organism-based; conditions: in vivo
Outline: (§1)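 Mice, single intraperitoneal dose, following OECD Guideline for testing of chemicals; three mice per dose level; doses tested 10–300 mg/kg. Read-out is the number of survivors out of 3, used to estimate the expected LD50 range.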

[13] = test system: Staphylococcus aureus; assay: Antibacterial activity against Staphylococcus aureus; format: functional
[14] = test system: Nannizzia gypsea; assay: Antifungal activity against Trichophyton gypseum; format: functional
[15] = test system: Escherichia coli; assay: Antibacterial activity against Escherichia coli; format: functional
[16] = test system: Trichophyton interdigitale; assay: Antifungal activity against Trichophyton mentagrophytes var. interdigitale; format: functional
[17] = test system: Serratia marcescens; assay: Antibacterial activity against Serratia marcescens; format: functional
[18] = test system: Neisseria gonorrhoeae; assay: Antibacterial activity against Neisseria gonorrhoeae; format: functional
[19] = test system: Trichophyton violaceum; assay: Antifungal activity against Trichophyton violaceum; format: functional
[20] = test system: Shigella flexneri; assay: Antibacterial activity against Shigella flexneri; format: functional
[21] = test system: Rattus norvegicus; assay: Analgesic activity in rat assessed as prolongation of latency period at 25 mg/kg, ip measured after 1 hr by hot-plate test relative to control; format: functional, organism-based
Outline: (§2)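 Hot-plate test in rats. Compounds were given by intraperitoneal injection. Latency was read at 1 h and, for some compounds, also at 2 h after dosing. Results are expressed as % prolongation of the latent period versus vehicle-treated control. Significance was given as p-values.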

[22] = test system: Rattus norvegicus; assay: Analgesic activity in rat assessed as prolongation of latency period at 10 mg/kg, ip measured after 1 hr by hot-plate test relative to control; format: functional; outline: as §2
[23] = Acute toxicity in mouse at 70 mg/kg, ip administered as single dose; format: organism-based; conditions: in vivo; outline: as §1
[24] = test system: Rattus norvegicus; assay: Antiinflammatory activity in rat model of carrageenan-induced paw edema assessed as inhibition of hind paw swelling at 10 mg/kg, ip measured after 1 hr relative to control; format: functional
[25] = test system: Rattus norvegicus; assay: Antiinflammatory activity in rat model of carrageenan-induced paw edema assessed as inhibition of hind paw swelling at 10 mg/kg, ip measured after 3 hrs relative to control; format: functional
[26] = Antioxidant activity assessed as trolox equivalent of ABTS radical scavenging activity measured after 1 hr by UV-vis spectrophotometric method; format: functional
Outline: (§3)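 ABTS cation-radical decolorization was read spectrophotometrically as the fall in absorbance after 1 h. Trolox was the reference. TEAC was taken as the ratio of concentration-response slopes, test/Trolox, and IC50 was also derived. Data are mean ± SEM, n = 3.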

[27] = test system: Mycobacterium tuberculosis; assay: Antitubercular activity against Mycobacterium tuberculosis H37Rv; format: functional
Outline: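 Mycobacterium tuberculosis strain H37Rv; minimum inhibitory concentration (MIC) taken as the lowest level needed to inhibit bacterial growth; isoniazid and pyrazinamide served as reference drugs.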

[28] = test system: Erythrocyte; assay: Antioxidant activity in human erythrocytes assessed as protection against AAPH-induced hemolysis at 50 uM preincubated for 20 mins followed by AAPH addition and measured after 2 hrs by spectrophotometric method relative to control; format: functional; conditions: time 140 min, 2.333 h
Outline: (§4)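 Erythrocyte hemolysis assay with AAPH as the free-radical initiator, testing 50 and 400 µM. Results are expressed as relative protection of membranes against oxidative damage, each the mean of two independent experiments.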

[29] = Antioxidant activity assessed as AAPH scavenging activity by measuring residual fluorescence at 10 uM measured at 1 min interval for 30 mins by ORAC fluorescein assay relative to control; format: functional
Outline: (§5)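 ORAC-FL assay with fluorescein as the probe and AAPH as the peroxyl radical generator. The loss of fluorescence over time was followed, and the result is given as % fluorescence restored at 10 and 50 µM. Each value is the mean of two independent experiments.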

[30] = Acute toxicity in mouse at 60 mg/kg, ip administered as single dose; format: organism-based; conditions: in vivo; outline: as §1
[31] = test system: Rattus norvegicus; assay: Analgesic activity in rat assessed as prolongation of latency period at 15 mg/kg, ip measured after 1 hr by hot-plate test relative to control; format: functional; outline: as §2
[32] = test system: HeLa; assay: Cytotoxicity against human HeLa cells; format: functional, cell-based; conditions: for IC50: Homo sapiens, HeLa, read-out: IC50
[33] = test system: NHDF; assay: Cytotoxicity against HDF cells; format: cell-based, Homo sapiens
[34] = Selectivity index, ratio of IC50 for HDF cells to IC50 for human HeLa cells; format: toxicity; conditions: HDF cells versus HeLa cells, read-out: Ratio IC50
[35] = test system: Rattus norvegicus; assay: Antiinflammatory activity in rat model of carrageenan-induced paw edema assessed as inhibition of hind paw swelling at 15 mg/kg, ip measured after 3 hrs relative to control; format: functional
[36] = Antioxidant activity assessed as AAPH scavenging activity by measuring residual fluorescence at 50 uM measured at 1 min interval for 30 mins by ORAC fluorescein assay relative to control; format: functional; outline: as §5
[37] = test system: Erythrocyte; assay: Antioxidant activity in human erythrocytes assessed as protection against AAPH-induced hemolysis at 400 uM preincubated for 20 mins followed by AAPH addition and measured after 2 hrs by spectrophotometric method relative to control; format: functional; conditions: time 140 min, 2.333 h; outline: as §4
[38] = test system: Rattus norvegicus; assay: Antiinflammatory activity in rat model of carrageenan-induced paw edema assessed as inhibition of hind paw swelling at 15 mg/kg, ip measured after 5 hrs; format: functional, organism-based
[39] = test system: Rattus norvegicus; assay: Antiinflammatory activity in rat model of carrageenan-induced paw edema assessed as inhibition of hind paw swelling at 15 mg/kg, ip measured after 1 hr relative to control; format: functional
[40] = test system: Rattus norvegicus; assay: Analgesic activity in rat assessed as prolongation of latency period at 15 mg/kg, ip measured after 2 hrs by hot-plate test relative to control; format: functional; outline: as §2
[41] = Antioxidant activity assessed as ABTS radical scavenging activity measured after 1 hr by UV-vis spectrophotometric method; format: functional; outline: as §3
[42] = Acute toxicity in ip dosed mouse administered as single dose; format: organism-based; conditions: in vivo; outline: as §1

Row | Compound | MIC [1] [µg/mL] | MIC [2] [µg/mL] | MIC [3] [µg/mL] | MIC [4] [µg/mL] | MIC [5] [µg/mL] | MIC [6] [µg/mL] | MIC [7] [µg/mL] | MIC [9] [µg/mL] | MIC [10] [µg/mL] | MIC [11] [µg/mL] | Activity [12] | MIC [13] [µg/mL] | MIC [14] [µg/mL] | MIC [15] [µg/mL] | MIC [16] [µg/mL] | MIC [17] [µg/mL] | MIC [18] [µg/mL] | MIC [19] [µg/mL] | MIC [20] [µg/mL] | Activity [26] | further results
1 | Cc1ccc(-c2c(N=O)c(C(F)(F)F)nn2-c2ccc(S(N)(=O)=O)cc2)cc1 | > 250 | > 250 | > 250 | 200 (≈ 487 µM) | 200 (≈ 487 µM) | 200 (≈ 487 µM) | 200 (≈ 487 µM) | > 200 | > 250 | > 250 | Non-Toxic | > 250 | 200 (≈ 487 µM) | > 250 | 200 (≈ 487 µM) | > 250 | 31.2 (≈ 76 µM) | > 200 | > 250 |  | Activity [8]: inactive; Activity [21]: inactive
2 | O=C(O)Cc1ccccc1Nc1c(Cl)cccc1Cl [DICLOFENAC] |  |  |  |  |  |  |  |  |  |  |  |  |  |  |  |  |  |  |  |  | Activity [22]: 57.1%; Activity [23]: Non-Toxic; inhibition in vivo at 10 mg/kg [24]: 53.9%; inhibition in vivo at 10 mg/kg [25]: 61.8%
3 | Cl.Cn1nc(C(F)(F)F)c(N)c1-c1ccccc1 | > 250 | > 250 | > 250 | 200 | > 200 | 200 | 200 | > 200 | > 250 | > 250 |  | > 250 | > 200 | > 250 | > 200 | > 250 | > 250 | 200 | > 250 | inactive | MIC [27]: 12.5 µg/mL; fold change (FC) [28]: 1.19; Activity [29]: 38.2%; Activity [30]: Non-Toxic; Activity [31]: 100.74%; Activity [32]: Dose-dependent effect; IC50 [32]: 0.074 µM; IC50 ([33]; nhdf): Not Active; selectivity ratio [34]: > 1350; inhibition in vivo at 15 mg/kg [35]: 32.9%; Activity [36]: 79%; fold change (FC) [37]: 1.11; Activity [38]: Active; inhibition in vivo at 15 mg/kg [39]: 54.3%
4 | Cc1ccc(C2=NN(c3ccc(S(N)(=O)=O)cc3)C(O)(C(F)(F)F)/C2=N/O)cc1 (stereo not given) |  |  |  |  |  |  |  |  |  |  | Non-Toxic |  |  |  |  |  |  |  |  | 0.48 equiv | Activity [40]: 96.55%; fold change (FC) [28]: 1.09; Activity [29]: 38.5%; Activity [31]: 58.9%; Activity [32]: Dose-dependent effect; IC50 [32]: 7.23 µM; IC50 [41]: 45.3 µM; IC50 ([33]; Homo sapiens, NHDF, read-out: IC50): 99.3 µM; selectivity ratio [34]: 13.7; inhibition [35]: inactive; Activity [36]: 59.4%; fold change (FC) [37]: 1.08; Activity [38]: Active; inhibition [39]: inactive; LD50 [42]: > 300 mg/kg
